Values after ≈ are worked out from the molar mass of the structure shown.
Legend:
Format in all cases: functional
[1] = tested on: Parabacteroides distasonis; assay: Antimicrobial activity against Bacteroides distasonis by agar dilution method
Method in brief: (§1)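 CLSI agar dilution on enriched brucella agar (5% lysed defibrinated sheep blood, 1 μg/ml vitamin K1), with drug plates made on the test day. Log-phase cells were adjusted to 0.5 McFarland, and about 10^5 CFU/spot was delivered by Steers replicator. Plates were incubated anaerobically at 37°C for 48 h. MIC was the lowest concentration giving a marked growth change versus the control plate. Controls were B. fragilis ATCC 25285 and B. thetaiotaomicron ATCC 29741.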

[2] = tested on: Bacteroides caccae; assay: Antimicrobial activity against Bacteroides caccae assessed as resistant isolates by agar dilution method
Method in brief: (§2)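 CLSI agar dilution on enriched brucella agar (5% lysed defibrinated sheep blood, 1 μg/ml vitamin K1), plates made on test day. Log-phase inocula adjusted to 0.5 McFarland; about 10^5 CFU/spot by Steers replicator. Incubated anaerobically at 37°C for 48 h. MIC was the lowest concentration giving a marked change in growth versus the drug-free control plate. Resistance rates used CLSI anaerobe breakpoints. Controls were B. fragilis ATCC 25285 and B. thetaiotaomicron ATCC 29741.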

[3] = tested on: Bacteroides caccae; assay: Antimicrobial activity against Bacteroides caccae by agar dilution method; method in brief: as §1
[4] = tested on: Parabacteroides distasonis; assay: Antimicrobial activity against Bacteroides distasonis assessed as resistant isolates by agar dilution method; method in brief: as §2
[5] = tested on: Bacteroides fragilis; assay: Antimicrobial activity against Bacteroides fragilis by agar dilution method; method in brief: as §1
[6] = tested on: Bacteroides fragilis; assay: Antimicrobial activity against Bacteroides fragilis assessed as resistant isolates by agar dilution method; method in brief: as §2
[7] = tested on: Bacteroides ovatus; assay: Antimicrobial activity against Bacteroides ovatus by agar dilution method; method in brief: as §1
[8] = tested on: Bacteroides ovatus; assay: Antimicrobial activity against Bacteroides ovatus assessed as resistant isolates by agar dilution method; method in brief: as §2
[9] = tested on: Bacteroides thetaiotaomicron; assay: Antimicrobial activity against Bacteroides thetaiotaomicron by agar dilution method; method in brief: as §1
[10] = tested on: Bacteroides thetaiotaomicron; assay: Antimicrobial activity against Bacteroides thetaiotaomicron assessed as resistant isolates by agar dilution method; method in brief: as §2
[11] = tested on: Bacteroides uniformis; assay: Antimicrobial activity against Bacteroides uniformis by agar dilution method; method in brief: as §1
[12] = tested on: Bacteroides uniformis; assay: Antimicrobial activity against Bacteroides uniformis assessed as resistant isolates by agar dilution method; method in brief: as §2
[13] = tested on: Phocaeicola vulgatus; assay: Antimicrobial activity against Bacteroides vulgatus by agar dilution method; method in brief: as §1
[14] = tested on: Phocaeicola vulgatus; assay: Antimicrobial activity against Bacteroides vulgatus assessed as resistant isolates by agar dilution method; method in brief: as §2
[15] = tested on: Bacteroides eggerthii; assay: Antimicrobial activity against Bacteroides eggerthii by agar dilution method; method in brief: as §1
[16] = tested on: Bacteroides eggerthii; assay: Antimicrobial activity against Bacteroides eggerthii assessed as resistant isolates by agar dilution method; method in brief: as §2
[17] = tested on: Parabacteroides merdae; assay: Antimicrobial activity against Bacteroides merdae by agar dilution method; method in brief: as §1
[18] = tested on: Parabacteroides merdae; assay: Antimicrobial activity against Bacteroides merdae assessed as resistant isolates by agar dilution method; method in brief: as §2
[19] = tested on: Bacteroides nordii; assay: Antimicrobial activity against Bacteroides nordii by agar dilution method; method in brief: as §1
[20] = tested on: Bacteroides nordii; assay: Antimicrobial activity against Bacteroides nordii assessed as resistant isolates by agar dilution method; method in brief: as §2
[21] = tested on: Clostridioides difficile; assay: Antimicrobial activity against Clostridium difficile by agar dilution method
[22] = tested on: Clostridium perfringens; assay: Antimicrobial activity against Clostridium perfringens by agar dilution method
[23] = tested on: [Clostridium] innocuum; assay: Antimicrobial activity against Clostridium innocuum by agar dilution method
[24] = tested on: [Clostridium] innocuum; assay: Antimicrobial activity against Clostridium innocuum assessed as resistant isolates by agar dilution method; conditions: pooled result: one value given for 4 cell lines, strains, targets or settings
[25] = tested on: Clostridium paraputrificum; assay: Antimicrobial activity against Clostridium paraputrificum by agar dilution method
[26] = tested on: Clostridium subterminale; assay: Antimicrobial activity against Clostridium subterminale by agar dilution method
[27] = tested on: Clostridium tertium; assay: Antimicrobial activity against Clostridium tertium by agar dilution method
[28] = tested on: Finegoldia magna; assay: Antimicrobial activity against Finegoldia magna by agar dilution method
Method in brief: (§3)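 Gram-positive anaerobes were tested by CLSI agar dilution on brucella agar enriched with 5% lysed defibrinated sheep blood and 1 μg/ml vitamin K1. Inoculum was log-phase growth at 0.5 McFarland, about 10^5 CFU/spot by replicator. Incubation was anaerobic, 37°C, 48 h. MIC was the lowest concentration with a marked growth change versus the drug-free plate. Eubacterium lentum ATCC 43055 was the control, and tests were repeated if it fell outside the CLSI range.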

[29] = tested on: Finegoldia magna; assay: Antimicrobial activity against Finegoldia magna assessed as resistant isolates by agar dilution method
Method in brief: (§4)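 Agar dilution following CLSI on brucella agar with 5% lysed defibrinated sheep blood and 1 μg/ml vitamin K1, plates made on test day. Log-phase cells at 0.5 McFarland, about 10^5 CFU/spot by Steers replicator, 48 h anaerobic at 37°C. MIC read as the lowest concentration causing a marked growth change versus control. Resistance counted by CLSI anaerobe breakpoints. Eubacterium lentum ATCC 43055 served as control.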

[30] = tested on: Peptoniphilus asaccharolyticus; assay: Antimicrobial activity against Peptoniphilus asaccharolyticus by agar dilution method; method in brief: as §3
[31] = tested on: Peptoniphilus asaccharolyticus; assay: Antimicrobial activity against Peptoniphilus asaccharolyticus assessed as resistant isolates by agar dilution method; conditions: pooled result: one value given for 4 cell lines, strains, targets or settings; method in brief: as §4
[32] = tested on: Parvimonas micra; assay: Antimicrobial activity against Micromonas micros by agar dilution method; method in brief: as §3
[33] = tested on: Anaerococcus prevotii; assay: Antimicrobial activity against Anaerococcus prevotii by agar dilution method; method in brief: as §3
[34] = tested on: Peptostreptococcus sp.; assay: Antimicrobial activity against Peptostreptococcus sp. by agar dilution method
Method in brief: (§5)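 Log-phase isolates were adjusted to 0.5 McFarland, and about 10^5 CFU/spot was delivered by Steers replicator. Plates were incubated anaerobically at 37°C for 48 h. MIC was the lowest concentration giving a marked growth change versus the control plate. Eubacterium lentum ATCC 43055 was the QC strain, with repeats when out of range.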

[35] = tested on: Cutibacterium acnes; assay: Antimicrobial activity against Propionibacterium acnes by agar dilution method; method in brief: as §5
[36] = tested on: Cutibacterium acnes; assay: Antimicrobial activity against Propionibacterium acnes assessed as resistant isolates by agar dilution method; method in brief: as §4
[37] = tested on: Propionibacterium; assay: Antimicrobial activity against Propionibacterium sp. by agar dilution method; method in brief: as §5
[38] = tested on: Propionibacterium; assay: Antimicrobial activity against Propionibacterium sp. assessed as resistant isolates by agar dilution method; method in brief: as §4

Work on `C[C@@H](O)[C@H]1C(=O)N2C(C(=O)O)=C(S[C@@H]3CN[C@H](CNS(N)(=O)=O)C3)[C@H](C)[C@H]12` [DORIPENEM] yielded an MIC50 [1] of 0.5 µg/mL (≈ 1.19 µM), an MIC90 [1] of 2 µg/mL (≈ 4.76 µM) and an Activity [2] of 0%. It also gave an MIC50 [3] of 0.5 µg/mL (≈ 1.19 µM), an MIC90 [3] of 2 µg/mL (≈ 4.76 µM) and an Activity [4] of 0%. It also gave an MIC50 [5] of 0.5 µg/mL (≈ 1.19 µM), an MIC90 [5] of 1 µg/mL (≈ 2.38 µM) and an Activity [6] of 1.5%. For the same compound, the MIC50 [7] was 0.5 µg/mL (≈ 1.19 µM), the MIC90 [7] was 2 µg/mL (≈ 4.76 µM) and the Activity [8] was 0%. It also gave an MIC50 [9] of 0.5 µg/mL (≈ 1.19 µM), an MIC90 [9] of 1 µg/mL (≈ 2.38 µM) and an Activity [10] of 0%. The MIC50 [11] was 0.5 µg/mL (≈ 1.19 µM), the MIC90 [11] was 1 µg/mL (≈ 2.38 µM) and the Activity [12] was 0%. For the same compound, the MIC50 [13] was 0.5 µg/mL (≈ 1.19 µM), the MIC90 [13] was 2 µg/mL (≈ 4.76 µM) and the Activity [14] was 0%. It also gave an MIC50 [15] of 0.5 µg/mL (≈ 1.19 µM), an MIC90 [15] of 1 µg/mL (≈ 2.38 µM) and an Activity [16] of 0%. For the same compound, the MIC50 [17] was 0.5 µg/mL (≈ 1.19 µM), the MIC90 [17] was 1 µg/mL (≈ 2.38 µM) and the Activity [18] was 0%. It also gave an MIC50 [19] of 0.5 µg/mL (≈ 1.19 µM), an MIC90 [19] of 1 µg/mL (≈ 2.38 µM) and an Activity [20] of 0%. It also gave an MIC [21] of 1 µg/mL (≈ 2.38 µM), an MIC [22] of 0.06 µg/mL (≈ 0.143 µM) and an MIC50 [22] of 0.06 µg/mL (≈ 0.143 µM). It also gave an MIC90 [22] of 0.125 µg/mL (≈ 0.297 µM), an MIC50 [23] of 1 µg/mL (≈ 2.38 µM) and an MIC90 [23] of 2 µg/mL (≈ 4.76 µM). For the same compound, the Activity [24] was 0%, the MIC50 [25] was 1 µg/mL (≈ 2.38 µM) and the MIC90 [25] was 2 µg/mL (≈ 4.76 µM). It also gave an MIC50 [26] of 1 µg/mL (≈ 2.38 µM), an MIC90 [26] of 2 µg/mL (≈ 4.76 µM) and an MIC50 [27] of 1 µg/mL (≈ 2.38 µM). It also gave an MIC90 [27] of 2 µg/mL (≈ 4.76 µM), an MIC50 [28] of 0.125 µg/mL (≈ 0.297 µM) and an MIC90 [28] of 0.125 µg/mL (≈ 0.297 µM). For the same compound, the Activity [29] was 0%, the MIC [30] was 0.06 µg/mL (≈ 0.143 µM) and the MIC50 [30] was 0.06 µg/mL (≈ 0.143 µM). It also gave an MIC90 [30] of 0.5 µg/mL (≈ 1.19 µM), an Activity [31] of 0% and an MIC [32] of 0.06 µg/mL (≈ 0.143 µM). The MIC50 [32] was 0.06 µg/mL (≈ 0.143 µM), the MIC90 [32] was 0.5 µg/mL (≈ 1.19 µM) and the MIC [33] was 0.06 µg/mL (≈ 0.143 µM). The MIC50 [33] was 0.06 µg/mL (≈ 0.143 µM), the MIC90 [33] was 0.5 µg/mL (≈ 1.19 µM) and the MIC [34] was 0.06 µg/mL (≈ 0.143 µM). The MIC50 [34] was 0.06 µg/mL (≈ 0.143 µM), the MIC90 [34] was 0.5 µg/mL (≈ 1.19 µM) and the MIC [35] was 0.06 µg/mL (≈ 0.143 µM). For the same compound, the MIC50 [35] was 0.06 µg/mL (≈ 0.143 µM), the MIC90 [35] was 0.06 µg/mL (≈ 0.143 µM) and the Activity [36] was 0%. It also gave an MIC [37] of 0.06 µg/mL (≈ 0.143 µM), an MIC50 [37] of 0.06 µg/mL (≈ 0.143 µM) and an MIC90 [37] of 0.06 µg/mL (≈ 0.143 µM). It also gave an Activity [38] of 0%.

— ChEMBL document CHEMBL1275561, “In vitro activities of doripenem, a new broad-spectrum carbapenem, against recently collected clinical anaerobic isolates, with emphasis on the Bacteroides fragilis group” (2008)
